Laboratory results from ChEMBL document CHEMBL1132961 (J Med Chem, 2000).

Assays:
[1] = test system: Human immunodeficiency virus 1; experiment: Effective concentration at which 50% of the HIV-IIIB-infected human lymphocyte-derived CEM cells protected from HIV-1 infection; conditions: Human immunodeficiency virus 1, CCRF-CEM
[2] = biological target: T1, Human immunodeficiency virus type 1 protease (Human immunodeficiency virus 1, UniProt Q72874); experiment: Activity of potent nonpeptidic inhibitor against protease
Outline: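 Incubated with 40 µM His-Lys-Ala-Arg-Val-Leu-(p-NO₂-Phe)-Glu-Ala-Nle-Ser-NH₂ in 1.0% DMSO, pH 6.2 MES buffer (DTT, NaCl, EDTA, PEG 8000) for 60 min at 37 °C, then TFA quench. Substrate and product separated by reverse-phase HPLC, read at 220 nm. % control = conversion with inhibitor / conversion without × 100; IC50 derived.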

[3] = Concentration which elicits cytotoxicity in 50% of uninfected human lymphocyte derived CEM cells; format: cell-based, CCRF-CEM; conditions: uninfected CCRF-CEM cells, read-out: TC50 (the source's name)
Outline: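 Cytotoxicity measured in uninfected human lymphocyte-derived CEM cells by XTT protocol.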

[4] = Tested for maximum plasma concentration in mice; format: ADME, organism-based; conditions: mouse
Outline: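 Mice dosed orally by gavage at 25 mg/kg. Vehicle was usually 20% 0.1 N NaOH/80% 0.5% methylcellulose, and in two cases 20% 0.1 N NaOH/80% PEG 400. Plasma Cmax and AUC measured; AUC not determined where Cmax was too low.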

[5] = biological target: T1, Human immunodeficiency virus type 1 protease; experiment: Tested for binding affinity against HIV protease

Row | SMILES | EC50 [1] [nM] | IC50 [2] [nM] | CC50 [3] [nM] | Cmax [4] [nM] | Ki [5] [nM]
1 | Cc1cc(SC2=C(O)OC(CCc3ccc(N)cc3)(C(C)C)CC2=O)c(C(C)(C)C)cc1OS(=O)(=O)c1cccnc1 (stereo not given) | 2200 | 4.1 | 66000 |  | 
2 | Cc1cc(SC2=C(O)OC(CCc3ccc(O)cc3)(C3CC3)CC2=O)c(C(C)(C)C)cc1NS(=O)(=O)c1ccccc1 (stereo not given) | 2400 | 3.6 | 76000 |  | 
3 | Cc1cc(SC2=C(O)OC(C)(CCc3ccc(O)cc3)CC2=O)c(C(C)(C)C)cc1NS(=O)(=O)c1ccc(C#N)cc1 (stereo not given) | 5000 | 2.1 | > 100000 |  | 
4 | Cc1cc(SC2=C(O)OC(CCc3ccccc3)(C(C)C)CC2=O)c(C(C)(C)C)cc1NS(=O)(=O)c1ccc(C#N)cc1 (stereo not given) | 500 | 9.1 | 66000 | 2000 | 
5 | Cc1cc(SC2=C(O)OC(CCc3ccc(O)cc3)(C3CCCC3)CC2=O)c(C(C)(C)C)cc1NS(=O)(=O)c1ccccc1 (stereo not given) | 2500 | 8.6 | 67000 |  | 
6 | Cc1cc(SC2=C(O)OC(CCc3ccccc3)(C(C)C)CC2=O)c(C(C)(C)C)cc1NS(=O)(=O)c1ccccn1 (stereo not given) | 700 | 3 | 67000 | 1140 | 
7 | Cc1cc(SC2=C(O)OC(CCc3ccc(O)cc3)(C(C)C)CC2=O)c(C(C)(C)C)cc1NS(=O)(=O)c1ccc(C#N)cc1 (stereo not given) | 1600 | 2.2 | 85000 |  | 0.41
8 | Cc1cc(SC2=C(O)OC(CCc3ccc(O)cc3)(C(C)C)CC2=O)c(C(C)(C)C)cc1OS(=O)(=O)c1ccccn1 (stereo not given) | 700 | 5 | 84000 |  | 
9 | Cc1cc(SC2=C(O)OC(CCc3ccc(O)cc3)(C(C)C)CC2=O)c(C(C)(C)C)cc1NS(=O)(=O)c1ccccn1 (stereo not given) | 4100 | 2.6 | > 100000 |  | 
10 | Cc1cc(SC2=C(O)OC(CCc3ccccc3)(C(C)C)CC2=O)c(C(C)(C)C)cc1NS(C)(=O)=O (stereo not given) | 1600 |  | > 100000 |  | 0.83
11 | Cc1cc(SC2=C(O)OC(C)(CCc3ccc(O)cc3)CC2=O)c(C(C)(C)C)cc1NS(=O)(=O)c1ccc(-c2cccs2)cc1 (stereo not given) | 5600 | 6.3 | > 100000 |  | 
12 | Cc1cc(SC2=C(O)OC(CCc3ccccc3)(C(C)C)CC2=O)c(C(C)(C)C)cc1NS(=O)(=O)Cn1ccnc1 (stereo not given) | 4200 | 1.9 | > 100000 |  | 
13 | Cc1cc(SC2=C(O)OC(C)(CCc3ccc(O)cc3)CC2=O)c(C(C)(C)C)cc1NS(=O)(=O)c1ccc(F)cc1 (stereo not given) | 5600 | 3.7 | 93000 |  | 
14 | Cc1cc(SC2=C(O)OC(CCc3ccc(O)cc3)(C3CCCCC3)CC2=O)c(C(C)(C)C)cc1OS(=O)(=O)c1ccc(C#N)cc1 (stereo not given) | 2600 | 21 | 29000 |  | 
15 | Cc1cc(SC2=C(O)OC(C)(CCc3ccc(O)cc3)CC2=O)c(C(C)(C)C)cc1NS(=O)(=O)Cn1ccnc1 (stereo not given) | 58000 | 1.9 | > 100000 |  | 
16 | Cc1cc(SC2=C(O)OC(CCc3ccc(O)cc3)(C(C)C)CC2=O)c(C(C)(C)C)cc1NS(=O)(=O)c1ccc(F)cc1 (stereo not given) | 1800 | 4.1 | 66000 |  | 
17 | Cc1cc(SC2=C(O)OC(CCc3ccccc3)(C(C)C)CC2=O)c(C(C)(C)C)cc1O (stereo not given) | 1800 |  | 66000 |  | 1.1
18 | Cc1cc(SC2=C(O)OC(CCc3ccc(O)cc3)(C(C)C)CC2=O)c(C(C)(C)C)cc1OS(=O)(=O)c1cccnc1 (stereo not given) | 1600 | 3.5 | 76000 | 630 | 
19 | Cc1cc(SC2=C(O)OC(CCc3ccc(O)cc3)(C(C)C)CC2=O)c(C(C)(C)C)cc1NS(=O)(=O)c1ccc(C(F)(F)F)cc1 (stereo not given) | 1100 | 18.3 | 66000 |  | 
20 | CCNS(=O)(=O)Nc1cc(C(C)(C)C)c(SC2=C(O)OC(CCc3ccc(O)cc3)(C(C)C)CC2=O)cc1C (stereo not given) | 3300 | 1.7 | > 100000 |  | 

Row | SMILES | EC50 [1] [nM] | IC50 [2] [nM] | CC50 [3] [nM] | Cmax [4] [nM] | Ki [5] [nM]
21 | Cc1cc(SC2=C(O)OC(C)(CCc3ccc(O)cc3)CC2=O)c(C(C)(C)C)cc1OS(=O)(=O)c1ccccc1 (stereo not given) | 12000 | 9.8 | 82000 |  | 
22 | Cc1cc(SC2=C(O)O[C@](CCc3ccc(O)cc3)(C(C)C)CC2=O)c(C(C)(C)C)cc1NS(=O)(=O)c1ccc(C(F)(F)F)cn1 | 1800 |  | 66000 |  | 0.39
23 | Cc1cc(SC2=C(O)OC(CCc3ccccc3)(C(C)C)CC2=O)c(C(C)(C)C)cc1NS(=O)(=O)c1cccc(C#N)c1 (stereo not given) | 1500 |  | 66000 |  | 1.4
24 | Cc1cc(SC2=C(O)OC(C)(CCc3ccc(O)cc3)CC2=O)c(C(C)(C)C)cc1NS(=O)(=O)c1ccc(C(F)(F)F)cc1 (stereo not given) | 3500 | 12.3 | 79000 |  | 
25 | Cc1cc(SC2=C(O)OC(CCc3ccc(O)cc3)(C(C)C)CC2=O)c(C(C)(C)C)cc1NS(=O)(=O)c1ccccc1 (stereo not given) | 1400 | 1.8 | 74000 |  | 0.53
26 | Cc1cc(SC2=C(O)OC(CCc3ccccc3)(C(C)C)CC2=O)c(C(C)(C)C)cc1N (stereo not given) | 1900 | 3.6 | 69000 |  | 
27 | Cc1cc(SC2=C(O)O[C@@](CCc3ccc(O)cc3)(C(C)C)CC2=O)c(C(C)(C)C)cc1NS(=O)(=O)c1ccc(C(F)(F)F)cn1 | 18000 |  | 66000 |  | 9.54
28 | Cc1cc(SC2=C(O)O[C@@](CCc3ccccc3)(C(C)C)CC2=O)c(C(C)(C)C)cc1NS(=O)(=O)c1ccc(C(F)(F)F)cn1 | 5900 |  | 66000 |  | 6.4
29 | Cc1cc(SC2=C(O)OC(CCc3ccc(O)cc3)(C(C)C)CC2=O)c(C(C)(C)C)cc1OS(=O)(=O)c1ccccc1 (stereo not given) | 1600 | 10.4 | 66000 |  | 
30 | Cc1cc(SC2=C(O)OC(CCc3ccc(O)cc3)(C(C)C)CC2=O)c(C(C)(C)C)cc1NS(=O)(=O)c1cccc(C#N)c1 (stereo not given) | 5300 |  | > 100000 |  | 0.21
31 | Cc1cc(SC2=C(O)OC(C)(CCc3ccc(O)cc3)CC2=O)c(C(C)(C)C)cc1NS(C)(=O)=O (stereo not given) | 19000 | 9.7 | > 100000 |  | 
32 | Cc1cc(SC2=C(O)OC(CCc3ccc(O)cc3)(C(C)C)CC2=O)c(C(C)(C)C)cc1OS(=O)(=O)c1ccc(F)cc1 (stereo not given) | 800 | 9.6 | 66000 |  | 
33 | Cc1cc(SC2=C(O)OC(CCc3ccccc3)(C(C)C)CC2=O)c(C(C)(C)C)cc1OS(=O)(=O)c1ccc(C#N)cc1 (stereo not given) | 1100 |  | 25000 |  | 0.7
34 | Cc1cc(SC2=C(O)OC(CCc3ccccc3)(C(C)C)CC2=O)c(C(C)(C)C)cc1OS(=O)(=O)c1ccccn1 (stereo not given) | 1400 | 6.7 | 65000 |  | 
35 | Cc1cc(SC2=C(O)OC(CCc3ccc(O)cc3)(C(C)C)CC2=O)c(C(C)(C)C)cc1NS(=O)(=O)N(C)C (stereo not given) | 1700 | 3.6 | > 100000 |  | 
36 | Cc1cc(SC2=C(O)OC(CCc3ccc(O)cc3)(C(C)C)CC2=O)c(C(C)(C)C)cc1NS(=O)(=O)c1cccs1 (stereo not given) | 1800 | 8.7 | > 100000 |  | 
37 | Cc1cc(SC2=C(O)OC(CCc3ccc(O)cc3)(C3CCCCC3)CC2=O)c(C(C)(C)C)cc1OS(=O)(=O)c1ccccc1 (stereo not given) | > 59000 | 131 | 59000 |  | 
38 | Cc1cc(SC2=C(O)OC(CCc3ccc(O)cc3)(C3CCCCC3)CC2=O)c(C(C)(C)C)cc1OS(=O)(=O)c1ccc(F)cc1 (stereo not given) | 9500 | 29 | 66000 |  | 
39 | Cc1cc(SC2=C(O)OC(C)(CCc3ccc(O)cc3)CC2=O)c(C(C)(C)C)cc1N (stereo not given) | 3700 | 13 | > 100000 |  | 
40 | CCNS(=O)(=O)Oc1cc(C(C)(C)C)c(SC2=C(O)OC(CCc3ccccc3)(C(C)C)CC2=O)cc1C (stereo not given) | 800 |  | 67000 | 620 | 
